From the array DNA melting data of Ke et al. (doi:10.1101/2024.01.08.574731)

What was measured:
[1] = folding enthalpy; higher = less favourable; fluorescence melt of hairpins on a sequencing array, two-state fit; conditions: sodium 0.088 M
Summary of the method: (§1)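 With Cy3 and quencher oligos annealed, library hairpins on a sequenced MiSeq flow cell were imaged for Cy3 fluorescence in 50 mM Na-HEPES pH 8.0, 25 mM NaCl, in 2.5 °C steps up to 60 °C. Melting temperature and folding enthalpy were derived from bootstrapped two-state fits of signals normalised to pre-quench Cy3 and to control constructs. Four replicates were combined by inverse variance, with fitted temperatures raised by 9.35 °C to match UV melts.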

[2] = melting temperature; fluorescence melt of hairpins on a sequencing array, two-state fit, raised by 9.35 °C to match UV melts; conditions: sodium 0.088 M
Summary of the method: as §1

Row | Sequence | folding enthalpy [1] | Tm [2]
1 | GAGGGCGAAAGCCATCTC ((((((....)))..))) | -16.2 kcal/mol | 65.6 °C
2 | GCGATAGAAATATCGC ((((((....)))))) | -41.7 kcal/mol | 58.3 °C
3 | GGGCCGGCGAAAGCCCCC (((..(((....)))))) | -11.2 kcal/mol | 51 °C
4 | GACATTGAAAAATGTC ((((((....)))))) | -31.1 kcal/mol | 50.3 °C
5 | GCTCAGCGAAAGCTCGGC ((..(((....)))..)) | -14.5 kcal/mol | 39.5 °C
6 | GATCAGGCCGCTGATC ((((((....)))))) | -41.3 kcal/mol | 51.8 °C
7 | GATCCAGGTTTGGATC ((((((....)))))) | -42.5 kcal/mol | 51.7 °C
8 | GCGTCCGAAAGGATACGC ((((((....)))..))) | -29.2 kcal/mol | 55.5 °C
9 | GTCGTTGGAAACAATGGC (.(.(((....))).).) | -24.8 kcal/mol | 35 °C
10 | GGGCGTGGAAACGCGTCC ((.((.(....).)).)) | -12.9 kcal/mol | 50.7 °C
11 | GATCACATAAGTGATC ((((((....)))))) | -39.3 kcal/mol | 58.9 °C
12 | GGAGGGGAAACCCTCC ((((((....)))))) | -30.9 kcal/mol | 62.8 °C
13 | GGTGCCGAAAGGCAGACC ((((((....)))..))) | -12.1 kcal/mol | 52.2 °C
14 | GATCTTTTTCAAGATC ((((((....)))))) | -33.6 kcal/mol | 42.3 °C
15 | GCTTTGCGAAAGCATGGC ((..(((....)))..)) | -16.7 kcal/mol | 49.5 °C
16 | GTAGGCCGAAAGGCTTAC (((.(((....))).))) | -21.2 kcal/mol | 55.4 °C
17 | GCAGCCGGAAACGGCCGC ((.((((....)))).)) | -17.2 kcal/mol | 58.9 °C
18 | GATCTGTGAGCAGATC ((((((....)))))) | -40 kcal/mol | 55 °C
19 | CGTGCGGAAACGCAACG ((((((....))).))) | -27.5 kcal/mol | 53.9 °C
20 | GGCCGTCGAAAGACCGCC (((.(((....))).))) | -42.5 kcal/mol | 53 °C
21 | GCGAAGCGAAAGCTCAGC ((..(((....)))..)) | -7.68 kcal/mol | 41.1 °C
22 | GCCTTGGGAAACCAAAGC ((.((((....)))).)) | -18 kcal/mol | 37.6 °C
23 | GCTGAGCGAAAGCTTCGC ((..(((....)))..)) | -13.4 kcal/mol | 49.5 °C

Row | Sequence | folding enthalpy [1] | Tm [2]
24 | GCCTACCGAAAGGTCGGC (((.(((....))).))) | -39.7 kcal/mol | 56.5 °C
25 | GTCCCAGGAAACTAGGAC ((((.((....)).)))) | -21.5 kcal/mol | 35.9 °C
26 | GCAGAGCGAAAGCCGTGC (((..((....))..))) | -16.4 kcal/mol | 42.1 °C
27 | GAGAATCCGAAAGGACTC (((..(((....)))))) | -16 kcal/mol | 27.7 °C
28 | GGAGCGGGAAACCGTTCC (((.(((....))).))) | -38.4 kcal/mol | 54.9 °C
29 | GAGCGCGAAAGCGACCTC ((((((....)))..))) | -11.8 kcal/mol | 46.6 °C
30 | GCTAACCGAAAGGTAAGC (((.(((....))).))) | -30.8 kcal/mol | 52.1 °C
31 | GCTTTCCCGAAAGGGAGC (((..(((....)))))) | -10.2 kcal/mol | 34.3 °C
32 | GTGCAACGAAAGTTACAC (((.(((....))).))) | -22.6 kcal/mol | 44.9 °C
33 | GATCTAGGAAACTGGATC ((((.((....)).)))) | -34 kcal/mol | 41.8 °C
34 | GTAGTAGGAAACTATTAC (((.(((....))).))) | -17.7 kcal/mol | 29.9 °C
35 | GGTGACGGAAACACCACC ((((..(....)..)))) | -20 kcal/mol | 34.5 °C
36 | GGAGCGGGAAACTGCTCC (((((.(....).))))) | -45 kcal/mol | 60.9 °C
37 | GATCGTGGAAACGATC ((((((....)))))) | -32.5 kcal/mol | 61 °C
38 | GATGGACCGAAAGGTATC (((..(((....)))))) | -11.1 kcal/mol | 26.8 °C
39 | GCAGCTCGAAAGAGGTGC (((.(((....))).))) | -29.4 kcal/mol | 67.5 °C
40 | GATCTTCACTAAGATC ((((((....)))))) | -29.7 kcal/mol | 43.9 °C
41 | GATCGGATGCCCGATC ((((((....)))))) | -27 kcal/mol | 55.5 °C
42 | GCATTCGAAAGAATATGC ((((((....)))..))) | -24.8 kcal/mol | 36.1 °C
43 | CGTAGCGGAAACGCACG (((.(((....)))))) | -22.2 kcal/mol | 53.1 °C
44 | GTGTGAGGAAACTCATGC (..((((....))))..) | -23.5 kcal/mol | 36.8 °C
45 | GTATATGGAAACATATGC (.(((((....))))).) | -25 kcal/mol | 36.5 °C
46 | GTCCTGGGAAACTAGGGC (.(((.(....).))).) | -28.8 kcal/mol | 40 °C

Row | Sequence | folding enthalpy [1] | Tm [2]
47 | GATCCACTCTGGATC ((((((...)))))) | -36.5 kcal/mol | 52.4 °C
48 | GATCACACCGGTGATC ((((((....)))))) | -39.3 kcal/mol | 57.3 °C
49 | GCTCTGGGAAACCAGAGC (((((((....))))))) | -42.5 kcal/mol | 69 °C
50 | GATCTCGGCGAGATC ((((((...)))))) | -35.8 kcal/mol | 59.6 °C
51 | GGTGCCGAAAGGCTTACC ((((((....)))..))) | -13.7 kcal/mol | 44.1 °C
52 | GCTCGGCGAAAGCCCCGC ((..(((....)))..)) | -4.44 kcal/mol | 44.6 °C
53 | GTCACCGAAAGGTAGAC ((((((....))).))) | -18.9 kcal/mol | 51 °C
54 | GTGCATCGAAAGATCAC (((.(((....)))))) | -24.2 kcal/mol | 46.8 °C
55 | GCAACGCGAAAGCGAGGC ((..(((....)))..)) | -13.5 kcal/mol | 59.9 °C
56 | GCGTTCCGAAAGGACGC (((.(((....)))))) | -41.9 kcal/mol | 63.3 °C
57 | GGGGACGAAAGTCCACCC ((((((....)))..))) | -11.2 kcal/mol | 55.2 °C
58 | CGAGATCGGAAACGATCG (((..(((....)))))) | -20 kcal/mol | 51.6 °C
59 | GGATGCGAAAGCACCTCC ((((((....)))..))) | -14.4 kcal/mol | 54.6 °C
60 | GTACCACGAAAGTGTAC (((.(((....)))))) | -22 kcal/mol | 42.3 °C
61 | GCCCTCGGAAACGAGGAC (.(((((....))))).) | -13.4 kcal/mol | 50.3 °C
62 | CTACAGAAATGTAG (((((....))))) | -13.3 kcal/mol | 36.5 °C
63 | GATCAGTCTCTGATC ((((((...)))))) | -40.3 kcal/mol | 50.7 °C
64 | CGCGGACAGTTCCGCG ((((((....)))))) | -40.7 kcal/mol | 66.6 °C
65 | GTCTCAACGAAAGTTGAC (((..(((....)))))) | -10.7 kcal/mol | 30.5 °C
66 | GTAGGCGGAAACGCCTGC (.(((((....))))).) | -18.6 kcal/mol | 56.7 °C
67 | GAAACGACGAAAGTCTTC (((..(((....)))))) | -9.41 kcal/mol | 29.5 °C
68 | CGCACGGAAACGTTTGCG ((((((....)))..))) | -29.5 kcal/mol | 44.1 °C
69 | GTCATACGAAAGTAAGAC (((.(((....))).))) | -25.6 kcal/mol | 43.5 °C

Row | Sequence | folding enthalpy [1] | Tm [2]
70 | GATCCAACCCTGGATC ((((((....)))))) | -29 kcal/mol | 48.3 °C
71 | GCGCATGGAAACATGCAC (.(((((....))))).) | -12.5 kcal/mol | 47.1 °C
72 | GGGCTCCGAAAGGACCCC (((.(((....))).))) | -20.5 kcal/mol | 53.9 °C
73 | GGGGGATCGAAAGATCCC (((..(((....)))))) | -8.42 kcal/mol | 59.9 °C
74 | GATCATCGATATGATC ((((((....)))))) | -29.4 kcal/mol | 45.3 °C
75 | GATCATCGCAATGATC ((((((....)))))) | -39.1 kcal/mol | 48.3 °C
76 | GGCTGCGAAAGCATGCC ((((((....))).))) | -21.6 kcal/mol | 66.7 °C
77 | GAGTTAGGAAACTAATTC ((.((((....)))).)) | -23.9 kcal/mol | 27.9 °C
78 | GCCCGGCGAAAGCCTCGC ((..(((....)))..)) | -6.9 kcal/mol | 27.3 °C
79 | GCCAGCGAAAGCTCTGGC ((((((....)))..))) | -24.5 kcal/mol | 50.6 °C
80 | GAGCGGACGAAAGTCCTC (((..(((....)))))) | -8.32 kcal/mol | 29.9 °C
81 | GACGACGAAAGTCAGTC ((((((....))).))) | -24.9 kcal/mol | 54.1 °C
82 | GCCGCGCGAAAGCTGGGC (((..((....))..))) | -20 kcal/mol | 56.3 °C
83 | GTGACAGGAAACCGTCAC (((((.(....).))))) | -34.6 kcal/mol | 50.4 °C
84 | CGGCCGGAAACGGCGCCG ((((((....)))..))) | -8.21 kcal/mol | 39.2 °C
85 | GCTTGCGCGAAAGCGAGC (((..(((....)))))) | -13.3 kcal/mol | 56.2 °C
86 | GGGTCCGGAAACGGGTCC ((..(((....)))..)) | -27.6 kcal/mol | 50.1 °C
87 | GATCATACATATGATC ((((((....)))))) | -40.7 kcal/mol | 47.7 °C
88 | GAGATCCGAAAGGACTC (((.(((....)))))) | -18.9 kcal/mol | 44.2 °C
89 | GTCACCGAAAGGTTCGAC ((((((....)))..))) | -14.9 kcal/mol | 30.3 °C
90 | GCTTCGCGAAAGCGCAGC (((.(((....))).))) | -30.7 kcal/mol | 54.1 °C
91 | GAGGTACGAAAGTACTC (((.(((....)))))) | -13.6 kcal/mol | 45.8 °C
92 | GCTATACGAAAGTAGAGC (((.(((....))).))) | -38.3 kcal/mol | 53.4 °C
